Only some compounds are listed: those with a hit (about 1.9% of all), similar ones and a draw of the others.
PglD inh – PglD (C. jejuni) enzyme inhibition; purified PglD enzyme, DTNB colorimetric CoA detection; inhibition, % at 12.5 µM; 0.098% of 360,000 active; AID 602405; in the data active = inhibition above about 16%, passing the limit was not always enough
Glyco luc inh – N-linked glycosylation inhibition. D54 ERlucT glycosylation luciferase reporter, 24 h; percent of 100 nM tunicamycin response. reporter increase, % at 12.5 µM. 0.23% of 360,000 active. AID 588692;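 active = mean luciferase reporter signal, scaled so untreated is 0 and the glycosylation-blocking control 100, at or above a set limit in every replicate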;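 also: luciferase carries N-glycosylation sites so blocking glycosylation raises the light; 0% = median of neutral control wells and 100% = median of 100 nM tunicamycin wells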
SR-BI HDL uptake – inhibitors of mouse SR-BI mediated HDL lipid uptake. inhibition, % at 12.5 µM. ldlA[mSR-BI] CHO cells, DiI-HDL uptake fluorescence, 3 h. 0.96% of 320,000 active. Q61009;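 active = mean replicate inhibition of at least 70% and a set share of replicates each scoring 70 or more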;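 also: 0% = median of neutral control wells and 100% = median of positive control wells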
SR-BI uptake up – SR-BI HDL lipid transfer activation; CHO ldlA[mSR-BI] cells, DiI-HDL uptake fluorescence, 3 h; 100 = double the neutral-control signal; activation, % at 12.5 µM; 0.096% of 320,000 active;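 active = mean replicate activation of at least 60% and every replicate at or above 60%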;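 also: 0% = median plate neutral-control signal and 100% = twice that signal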
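Assay system: CHO ldlA[mSR-BI] cells, LDL receptor-null, SR-BI overexpressing; medium: Ham's F12 with 0.5% BSA, HEPES 25 mM, pH 7.4; also added: DiI-HDL 10 µg/mL; timing: 3 h uptake period with compound, 37 °C; signal: DiI fluorescence, bottom read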
Rtt109 HAT inh – blocks Candida albicans Rtt109/Vps75 acetyltransferase activity | Q5AAJ8 | purified Rtt109/Vps75, ThioGlo CoA-SH fluorescence, 4 h | inhibition, % at 34.9 µM | 0.16% of 330,000 active;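 active = inhibition of at least 50% in every replicate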
Target sequence (Q5AAJ8 whole entry, looked up): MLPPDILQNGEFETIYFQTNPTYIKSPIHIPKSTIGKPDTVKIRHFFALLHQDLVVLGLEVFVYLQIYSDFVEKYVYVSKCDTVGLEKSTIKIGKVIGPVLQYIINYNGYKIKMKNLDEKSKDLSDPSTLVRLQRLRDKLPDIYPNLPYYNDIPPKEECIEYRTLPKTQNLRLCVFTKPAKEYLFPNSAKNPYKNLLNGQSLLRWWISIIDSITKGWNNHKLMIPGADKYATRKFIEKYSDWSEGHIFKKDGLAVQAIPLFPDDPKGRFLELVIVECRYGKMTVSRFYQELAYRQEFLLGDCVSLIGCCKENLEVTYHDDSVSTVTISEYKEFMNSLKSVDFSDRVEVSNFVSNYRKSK
Env fusion inh – inhibitors of HIV Env-mediated cell fusion | AID 651610 | inhibition, % at 12.3 µM | HeLa-JRFL Env/CEM21 cell fusion, luciferase | 1.1% of 360,000 active;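 active = mean replicate inhibition score of at least 50 and every replicate individually at or above 50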;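 also: 0% = plate neutral controls and 100% = maraviroc near 300 nM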
Active calls of the source: *; i = inactive; u = inconclusive; x = no result shown; [ ] = remark or other dose.

SMILES | PglD inh | Glyco luc inh | SR-BI HDL uptake | SR-BI uptake up | Rtt109 HAT inh | Env fusion inh
CN(C)CC(=O)Nc1ccc2c(c1)[C@H]1C[C@H](CC(=O)NCc3cccc(F)c3)O[C@@H](CO)[C@H]1O2 | 1 | x | x | x | x | 64*[16.7 µM]
CC1=CC(=O)C(C(C)C)=C/C1=N/OS(=O)(=O)c1ccccc1 | 4 | 20 | 80* | -80 | -9 | -205
O=C(NC12CC3CC(CC(C3)C1)C2)c1ccccc1 | -4 | -2 | 0 | 0 | 4 | 9
CC1(O)CC(c2ccc(Cl)cc2)=NN1C(=O)c1ccc(Cl)cc1 (stereo not given) | -10 | 1 | 29 | -29 | -9 | 13
CCOC(=O)C1=C(C)NC(=S)NC1c1ccc(OCC(=O)N2CCCCCC2)c(OC)c1 (stereo not given) | -2 | -2 | u | -71 | 9 | -5
C[C@H](CO)N1C[C@H](C)[C@@H](CN(C)Cc2ccc(Cl)c(Cl)c2)Oc2ccc(NS(=O)(=O)c3ccc(Cl)cc3)cc2CC1=O | -2 | x | x | x | x | 22[16.7 µM]
CSc1sc(C(=O)NN)c2c1C1(CCC2)SCCS1 | -4 | -1 | 107* | -107 | 0 | 0
COc1ccc(C(=O)NC(=S)Nc2ccc(N3CCCC3)cc2)cc1 | x | 0 | 29 | -29 | -2 | 14
O=C(N[C@H]1CC[C@@H](CC(=O)N2CCc3ccccc3C2)O[C@H]1CO)C1CCC1 | 0 | x | x | x | x | 2[16.7 µM]
O=C(c1ccncc1)N1C[C@H]2[C@@H](c3ccccc31)[C@H](CO)N2C(=O)Nc1ccccc1Cl | -1 | x | x | x | x | x
COc1ccc(NC(=O)N(C)C[C@@H]2OCCCC[C@@H](C)Oc3ccc(NC(=O)C4CCCCC4)cc3C(=O)N([C@@H](C)CO)C[C@H]2C)cc1 | 0 | x | x | x | x | 8[16.7 µM]
COc1ccc(C2CC3(CC(C)(C)NC(=O)N3)Oc3cc(O)ccc32)cc1 (stereo not given) | -8 | -6 | -14 | 14 | 18 | -410
C[C@@H]1CN([C@H](C)CO)C(=O)c2cc(-c3ccccc3)cnc2O[C@H]1CN(C)C(=O)c1cccc(F)c1 | x | x | x | x | x | -8[16.7 µM]
Cc1ccc(C(=O)c2cc([N+](=O)[O-])ccc2N2CCCCC2)c(C)c1 | x | -5 | 75* | -75 | 10 | -41
O=C(Nc1cnn(Cc2ccccc2)c1)c1cc2nc(-c3ccco3)cc(C(F)(F)F)n2n1 | -3 | -2 | 71* | -71 | -7 | x
CC(=O)N[C@H]1C=C[C@H](CC(=O)NCC2CCCCC2)O[C@@H]1CO | -1 | x | x | x | x | 2[16.7 µM]
COc1ccc([C@H]2CC(=O)C=C(c3cccc4c3Oc3ccccc3S4)C2)cc1OC | -1 | -2 | 80* | -80 | 1 | 25
C[C@H](CO)N1C[C@H](C)[C@H](CN(C)Cc2ccc(C(F)(F)F)cc2)OCCCC[C@H](C)Oc2ccc(NC(=O)Nc3ccc(C(F)(F)F)cc3)cc2C1=O | 0 | x | x | x | x | 66*[16.7 µM]
O=S(=O)(c1ccc2c(c1)C(=NO)c1cc(S(=O)(=O)N3CCCCC3)ccc1-2)N1CCCCC1 | -4 | -14 | 19 | -19 | -4 | 126*
Cn1c(=O)n(C)c2cc([N+](=O)[O-])c(N3CCN(C(=O)c4ccccc4Br)CC3)cc21 | x | 4 | -22 | 22 | 1 | 30
COCC#Cc1ccc2c(c1)O[C@@H](CN(C)C(=O)CN(C)C)[C@H](C)CN([C@@H](C)CO)S2(=O)=O | 3 | x | x | x | x | 2[16.7 µM]
CN1/C(=C/c2cccc[n+]2CCO)Sc2ccccc21 | -8 | 4 | -2 | 2 | 5 | -190
Cc1ccc(CNC(=O)c2ccc(N3CCC4(CC3)CC(c3cccc(Br)c3)=NO4)c(N)c2)cc1 | 4 | -5 | 85* | -85 | 13 | 46
C/C(=N\NC(=O)c1cccc(N/N=C(\C)c2ccccc2)c1)c1ccccc1 | x | 1 | 79* | -79 | 4 | -51
CC(C)n1ncc2c(C(=O)Nc3cccc(C#N)c3)cc(C3CC3)nc21 | 0 | -10 | 75* | -75 | 4 | 6
SMILES | PglD inh | Glyco luc inh | SR-BI HDL uptake | SR-BI uptake up | Rtt109 HAT inh | Env fusion inh
O=C(c1cc([N+](=O)[O-])ccc1N1CCCCC1)N1CCc2ccccc21 | x | 3 | 76* | -76 | -8 | 7
Cc1ccc(C(C)C)c(OCc2ccc(C(=O)N/N=C/c3ccc(O)c(O)c3)cc2)c1 | -2 | -3 | 82* | -82 | 2 | 15
COc1ccc(C(=O)Nc2nc3ccc(OC)cc3s2)cc1 | 1 | -7 | 53 | -53 | -1 | -82
O=C(Cc1ccccn1)N[C@H]1CC[C@H](CCn2cc(-c3ccccc3)nn2)O[C@@H]1CO | -4 | x | x | x | x | -1[16.7 µM]
C[C@@H]1CN([C@H](C)CO)C(=O)c2cccc(NC(=O)Nc3ccccc3)c2O[C@H]1CN(C)C(=O)NC1CCCCC1 | 0 | x | x | x | x | x
COc1ccc(CNC(=O)c2cccc3c(-c4ccc(F)c(F)c4)coc23)cc1OC | 3 | 2 | x | x | x | x
C[C@H](CO)N1C[C@H](C)[C@@H](CN(C)Cc2ccc3c(c2)OCO3)Oc2c(NC(=O)Nc3ccc(C(F)(F)F)cc3)cccc2C1=O | 3 | x | x | x | x | x
COc1ccc(NC(=O)C2(C)CCN2Cc2ccccc2OC(F)F)cc1OC (stereo not given) | 4 | -2 | x | x | x | 71*
COc1cccc(C(=O)NCc2nnc(SCC(=O)Nc3nccs3)n2-c2cccc(C)c2)c1 | -2 | -1 | 15 | -15 | 61* | 3
CC(C)CC#Cc1ccc2c(c1)O[C@H](CN(C)Cc1ccc(C(=O)O)cc1)[C@@H](C)CN([C@H](C)CO)S2(=O)=O | -1 | x | x | x | x | 15[16.7 µM]
COCC#Cc1ccc2c(c1)O[C@@H](CN(C)S(=O)(=O)c1ccc(C)cc1)[C@@H](C)CN([C@H](C)CO)S2(=O)=O | 3 | x | x | x | x | -2[16.7 µM]
O=[N+]([O-])c1cccc(S(=O)(=O)[N-]c2nc3ccccc3nc2-n2cc[n+](Cc3ccccc3)c2)c1 | -3 | 10 | -29 | 29 | 15 | 13
CC(/C=C/c1ccccc1)=N\NC(N)=S | 7 | 5 | 77* | -77 | 2 | -367
CC1C(=O)C(C)C(c2cc(Cl)ccc2O)NC1c1cc(Cl)ccc1O (stereo not given) | 8 | -5 | 86* | -86 | 5 | 19
C[C@H]1CCCCO[C@H](CN(C)Cc2ccc(C(F)(F)F)cc2)[C@@H](C)CN([C@@H](C)CO)C(=O)c2cc(NC(=O)Nc3cccc4ccccc34)ccc2O1 | 4 | x | x | x | x | 27[16.7 µM]
COc1ccccc1C(=O)Nc1ccc2c(c1)OC[C@H](C)N(C(C)=O)C[C@H](C)[C@H](OC)CN(C)C2=O | -60 | x | x | x | x | 60*[16.7 µM]
COc1ccc(C=CC(=O)c2ccc([N+](=O)[O-])cc2)cc1 | 2 | -3 | 11 | -11 | -2 | 6
CS(=O)(=O)Nc1ccc2c(c1)[C@@H]1C[C@H](CC(=O)NCc3cccnc3)O[C@H](CO)[C@@H]1O2 | -2 | x | x | x | x | -3[16.7 µM]
C[C@H](CO)N1C[C@H](C)[C@H](CN(C)S(C)(=O)=O)Oc2c(NC(=O)NC3CCCCC3)cccc2C1=O | -6 | x | x | x | x | x

Bioassay records (PubChem)
